Reference: ChEMBL document CHEMBL1671727, “Expression, purification, and characterization of Aspergillus fumigatus sterol 14-alpha demethylase (CYP51) isoenzymes A and B” (Antimicrob Agents Chemother, 2010)
Converted amounts (≈) assume the structure as drawn.

Key:
[1] = target: T1, 14-alpha sterol demethylase (Neosartorya fumigata (Aspergillus fumigatus), UniProt Q96W81); assay: Binding affinity to Aspergillus fumigatus AF293 sterol 14-alpha demethylase isoenzyme B expressed in Escherichia coli assessed as tight binding affinity constant
T1 sequence (Q96W81 whole entry): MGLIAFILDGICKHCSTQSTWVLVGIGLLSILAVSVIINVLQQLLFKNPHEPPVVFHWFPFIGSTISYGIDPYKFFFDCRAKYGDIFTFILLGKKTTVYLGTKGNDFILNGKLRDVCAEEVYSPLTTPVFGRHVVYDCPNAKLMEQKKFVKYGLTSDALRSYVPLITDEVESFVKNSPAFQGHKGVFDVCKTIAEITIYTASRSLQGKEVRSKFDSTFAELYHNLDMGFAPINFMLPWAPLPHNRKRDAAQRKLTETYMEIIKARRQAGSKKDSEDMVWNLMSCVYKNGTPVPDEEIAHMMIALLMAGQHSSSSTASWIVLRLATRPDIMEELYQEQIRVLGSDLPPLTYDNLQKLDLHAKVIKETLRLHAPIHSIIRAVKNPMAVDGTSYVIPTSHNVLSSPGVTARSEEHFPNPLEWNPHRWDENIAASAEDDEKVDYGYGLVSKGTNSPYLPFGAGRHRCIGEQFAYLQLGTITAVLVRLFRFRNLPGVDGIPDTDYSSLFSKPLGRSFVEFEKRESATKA
In short: (§1)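 His-tagged CYP51 (Af293 sequence, codon-optimised, E. coli-expressed), cholate-solubilised and Ni-NTA purified, at 1 μM in 0.1 M Tris-HCl pH 8.1 with 25% glycerol. Azole (0.05 mg/ml DMSO stock) titrated in split 4.5 mm cuvettes, with DMSO added to the reference. Difference spectra were read at 500–350 nm. Peak-to-trough change was plotted against concentration. Kd came from Morrison (tight binding), Michaelis-Menten or Hill fits.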

[2] = target: T2, Sterol 14-alpha demethylase cyp51A (Neosartorya fumigata (strain ATCC MYA-4609 / Af293 / CBS 101355 / FGSCA1100) (Aspergillus fumigatus), UniProt Q4WNT5); assay: Binding affinity to Aspergillus fumigatus AF293 sterol 14-alpha demethylase isoenzyme A expressed in Escherichia coli; in short: as §1
T2 sequence (Q4WNT5 whole entry): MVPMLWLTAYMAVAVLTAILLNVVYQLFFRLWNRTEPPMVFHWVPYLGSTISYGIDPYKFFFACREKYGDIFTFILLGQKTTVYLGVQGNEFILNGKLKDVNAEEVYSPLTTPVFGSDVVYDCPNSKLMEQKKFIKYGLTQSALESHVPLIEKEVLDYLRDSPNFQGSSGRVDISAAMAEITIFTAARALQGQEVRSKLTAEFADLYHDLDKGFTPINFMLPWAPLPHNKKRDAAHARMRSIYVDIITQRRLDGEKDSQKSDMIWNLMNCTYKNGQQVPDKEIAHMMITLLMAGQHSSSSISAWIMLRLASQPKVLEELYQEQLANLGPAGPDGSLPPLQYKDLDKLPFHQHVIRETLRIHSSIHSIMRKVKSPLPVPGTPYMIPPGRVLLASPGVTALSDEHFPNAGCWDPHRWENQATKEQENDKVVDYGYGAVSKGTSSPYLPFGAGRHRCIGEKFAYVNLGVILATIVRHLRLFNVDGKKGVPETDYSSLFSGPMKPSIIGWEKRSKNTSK

Aspergillus fumigatus [3] = assay: Antimicrobial activity against Aspergillus fumigatus AF293; assay type: functional
Aspergillus fumigatus [4] = assay: Antimicrobial activity against sterol 14-alpha demethylase isoenzyme B-deficient Aspergillus fumigatus CEA10; assay type: functional
[5] = Binding affinity to Mycobacterium smegmatis CYP51; design: species or system Mycolicibacterium smegmatis
[6] = target: Lanosterol 14-alpha demethylase (Candida albicans (strain SC5314 / ATCC MYA-2876) (Yeast), UniProt P10613); assay: Binding affinity to Candida albicans CYP51
Lanosterol 14-alpha demethylase, sequence (P10613 whole entry): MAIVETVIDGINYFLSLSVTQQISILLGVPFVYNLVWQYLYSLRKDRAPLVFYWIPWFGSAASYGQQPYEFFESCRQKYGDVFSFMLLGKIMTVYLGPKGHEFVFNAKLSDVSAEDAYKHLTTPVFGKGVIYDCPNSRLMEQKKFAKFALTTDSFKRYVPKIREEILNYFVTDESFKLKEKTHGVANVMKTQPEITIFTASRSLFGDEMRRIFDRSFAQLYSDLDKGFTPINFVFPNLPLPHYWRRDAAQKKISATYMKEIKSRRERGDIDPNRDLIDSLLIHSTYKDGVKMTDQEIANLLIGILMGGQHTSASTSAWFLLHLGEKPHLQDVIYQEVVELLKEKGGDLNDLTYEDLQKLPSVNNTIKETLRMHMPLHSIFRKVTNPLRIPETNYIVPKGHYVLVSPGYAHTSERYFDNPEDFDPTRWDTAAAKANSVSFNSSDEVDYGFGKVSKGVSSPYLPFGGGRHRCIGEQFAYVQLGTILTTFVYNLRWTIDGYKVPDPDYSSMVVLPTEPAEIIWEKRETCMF

Aspergillus fumigatus [7] = assay: Antimicrobial activity against Aspergillus fumigatus CEA10; assay type: functional
Aspergillus fumigatus [8] = assay: Antimicrobial activity against sterol 14-alpha demethylase isoenzyme A-deficient Aspergillus fumigatus CEA10; assay type: functional
Aspergillus fumigatus [9] = assay: Antimicrobial activity against sterol 14-alpha demethylase isoenzyme A-deficient Aspergillus fumigatus CM237; assay type: functional
Aspergillus fumigatus [10] = assay: Antimicrobial activity against Aspergillus fumigatus CM237; assay type: functional
[11] = target: T1, 14-alpha sterol demethylase; assay: Binding affinity to Aspergillus fumigatus AF293 sterol 14-alpha demethylase isoenzyme B expressed in Escherichia coli; in short: as §1

Row | Compound | Kd [1] | Kd [2] | MIC (Aspergillus fumigatus [3]) | further results
1 | Clc1ccccc1C(c1ccccc1)(c1ccccc1)n1ccnc1 [CLOTRIMAZOLE] | 103 nM | 4.79 µM |  | 
2 | OC(Cn1cncn1)(Cn1cncn1)c1ccc(F)cc1F [FLUCONAZOLE] |  | 11.9 µM |  | MIC (Aspergillus fumigatus [3]; read-out: MIC): 105 µg/mL; MIC (Aspergillus fumigatus [4]; read-out: MIC): > 327 µg/mL; Kd [5]: 19 µM; Kd [6]: 45 nM; MIC (Aspergillus fumigatus [7]; read-out: MIC): > 327 µg/mL; MIC (Aspergillus fumigatus [8]; read-out: MIC): 20 µg/mL
3 | CCC(C)n1ncn(-c2ccc(N3CCN(c4ccc(OCC5COC(Cn6cncn6)(c6ccc(Cl)cc6Cl)O5)cc4)CC3)cc2)c1=O (centres undefined) [ITRACONAZOLE] | 31 nM | 1.01 µM | 0.71 µM | MIC (Aspergillus fumigatus [4]): 0.85 µM; MIC (Aspergillus fumigatus [7]): 0.85 µM; MIC (Aspergillus fumigatus [8]): 0.053 µM
4 | CC[C@@H]([C@H](C)O)n1ncn(-c2ccc(N3CCN(c4ccc(OC[C@@H]5CO[C@@](Cn6cncn6)(c6ccc(F)cc6F)C5)cc4)CC3)cc2)c1=O [POSACONAZOLE] | 73 nM | 2.69 µM | 0.72 µM | 
5 | C[C@@H](c1ncncc1F)[C@](O)(Cn1cncn1)c1ccc(F)cc1F [VORICONAZOLE] | 429 nM | 3.63 µM | 0.72 µM | MIC (Aspergillus fumigatus [9]): 0.34 µM (≈ 0.119 µg/mL); MIC (Aspergillus fumigatus [10]): 1.49 µM (≈ 0.52 µg/mL); Kd [11]: 423 nM
